This note sets out measurements from ChEMBL document CHEMBL3421551, “Puupehenol, a potent antioxidant antimicrobial meroterpenoid from a Hawaiian deep-water Dactylospongia sp. sponge” (J Nat Prod, 2015).

Active and inactive are the calls of the source. The calls are words filed in the database; no cut-off is given here.

The nature of data set [1]: Antioxidant activity assessed as ferric reducing antioxidant power at 1 mg/ml by FRAP assay. Format: physicochemical. In a few lines:
(§1)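 Working reagent was 300 mM acetate buffer (pH 3.6), 10 mM TPTZ in 40 mM HCl and 20 mM FeCl3·6H2O mixed 10:1:1 and warmed to 37 °C. A blank read at 595 nm was taken, then sample was added. After 8 min at room temperature, absorbance was read at 595 nm, in triplicate. FRAP values (μM) came from an FeSO4 standard curve (50–1000 μM) run on each plate.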

Data set [2] deals with Staphylococcus aureus. Briefly: Antimicrobial activity against Staphylococcus aureus at 10 ug/disc by disc diffusion assay. The class given is functional. The note with it: read-out: IZ. (In agar diffusion tests the substance spreads into inoculated agar from a disc or well.)
The subject of data set [3] is Bacillus cereus. Briefly: Antimicrobial activity against Bacillus cereus at 10 ug/disc by disc diffusion assay. Format: functional. The note with it: read-out: IZ.
The subject of data set [4] is Escherichia coli. Briefly: Antimicrobial activity against Escherichia coli at 10 ug/disc by disc diffusion assay. The class given is functional. As to conditions: for zone of inhibition at 10 µg/disc: read-out: IZ. In a few lines:
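Disc diffusion assay, tested alongside S. aureus, B. cereus and P. aeruginosa. Discs loaded at 10 μg each, with a methanol disc as the negative control.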

Data set [5] concerns Pseudomonas aeruginosa. The data set can be described thus: Antimicrobial activity against Pseudomonas aeruginosa at 10 ug/disc by disc diffusion assay. Format: functional, organism-based.
The nature of data set [6]: Antioxidant activity assessed as ferric reducing antioxidant power at 0.1 mg/ml by FRAP assay. The class given is physicochemical. In a few lines: as §1

Regarding `CC1(C)CCC[C@]2(C)[C@H]3C=C4C=C(O)C(=O)C=C4O[C@@]3(C)CC[C@@H]12` [PUUPEHENONE], the Activity in data set [1] was determined as 2600 µM. In addition, the values for the zone of inhibition at 10 µg/disc in data set [2] and in data set [3] were 4 mm and 3 mm, respectively. For the same compound, the “inhibition zone (IZ)” value in data set [4] and in data set [5] was “inactive” throughout.

As to `CO` [METHYL ALCOHOL], the Activity in data set [1] is 4.7 µM. The zone of inhibition at 10 µg/disc in data set [2], in data set [3] and in data set [4] was 0 mm in each case. For the same compound, the “inhibition zone (IZ)” value in data set [5] was “inactive”.

With `CC1(C)S[C@@H]2[C@H](NC(=O)[C@H](N)c3ccccc3)C(=O)N2[C@H]1C(=O)O` [AMPICILLIN], the zone of inhibition at 10 µg/disc amounted to 31 mm in data set [2], 9 mm in data set [3] and 20 mm in data set [4]. For the same compound, in data set [5], the “inhibition zone (IZ)” value is “inactive”.

For `CC1(C)CCC[C@]2(C)[C@H]3[C@H](O)c4cc(O)c(O)cc4O[C@@]3(C)CC[C@@H]12` (relative stereo), the Activity in data set [1] worked out at 2500 µM. For the same compound, the zone of inhibition at 10 µg/disc was determined as 4 mm in data set [2] and 3 mm in data set [3]. The “inhibition zone (IZ)” value in data set [4] and in data set [5] was “inactive” throughout.

With `O=C1O[C@H]([C@@H](O)CO)C(O)=C1O` [ASCORBIC ACID], the Activity in data set [6] was 870 µM.
